Values after ≈ are worked out from the molar mass of the structure shown.
Legend:
[1] = in vivo; details: Sprague-Dawley, rat, iv, 1 mg/kg
[2] = tested on: Pseudomonas aeruginosa; test: Antibacterial activity against extended spectrum beta-lactamase IMP-4 producing multidrug resistant Pseudomonas aeruginosa clinical isolates after 18 hrs by broth microdilution method; assay type: functional
[3] = tested on: Escherichia coli; test: Antibacterial activity against Escherichia coli isolate 210737 after 18 hrs by broth microdilution method; assay type: functional; details: isolate 210737, 18 h
In short: (§1)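 CLSI broth microdilution in Mueller-Hinton broth with 16 mg/L 2,2'-bipyridyl added. Compounds were dissolved in DMSO, or in water for meropenem and ceftizoxime sodium, then serially diluted in growth medium.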

[4] = Drug degradation in human plasma at 10 uM after 4 hrs by LC-MS/MS analysis; assay type: ADME, cell-free; details: read-out: Drug degradation
In short: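 Human plasma containing compound (10 μM, n = 4) was incubated for 4 h at 37 °C under 5% CO2. Concentrations at T0 and at 4 h were measured by LC–MS/MS, and degradation was expressed as a percentage relative to the T0 average.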

[5] = tested on: Acinetobacter baumannii; test: Antibacterial activity against extended spectrum beta-lactamase OXA-23 producing multidrug resistant Acinetobacter baumannii clinical isolates after 18 hrs by broth microdilution method; assay type: functional
[6] = Volume of distribution in steady state in Sprague-Dawley rat at 1 mg/kg, iv measured up to 180 mins by LC-MS/MS analysis; assay type: ADME, organism-based; details: in vivo, read-out: Vdss
In short: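 Male Sprague-Dawley rats (200–220 g, n = 3 per group) received 1.0 mg/kg iv in water. Blood was taken from the retrobulbar vein at 2, 5, 15, 30, 45, 60, 90 and 180 min. Plasma was quantified by LC–MS/MS, and parameters were derived by noncompartmental analysis of mean plasma concentrations.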

[7] = tested on: Plasma; test: Fraction unbound in human plasma at 10 uM after 4 hrs by LC-MS/MS based rapid equilibrium dialysis method; assay type: ADME, cell-free
In short: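 Human plasma spiked at 10 μM was dialysed against buffer in a rapid equilibrium dialysis device for 4 h at 37 °C under 5% CO2 (n = 4). Both sides were quantified by LC–MS/MS. Fraction unbound was taken as the buffer concentration divided by the total plasma-side concentration.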

[8] = tested on: Klebsiella pneumoniae; test: Antibacterial activity against Klebsiella pneumoniae isolate 212232 after 18 hrs by broth microdilution method; assay type: functional; details: isolate 212232, 18 h
In short: as §1

[9] = tested on: Klebsiella pneumoniae; test: Antibacterial activity against extended spectrum beta-lactamase KPC-2 producing multidrug resistant Klebsiella pneumoniae clinical isolates after 18 hrs by broth microdilution method; assay type: functional
[10] = tested on: Escherichia coli; test: Antibacterial activity against extended spectrum beta-lactamases producing Escherichia coli clinical isolates after 18 hrs by broth microdilution method; assay type: functional
[11] = Clearance in Sprague-Dawley rat at 1 mg/kg, iv measured up to 180 mins by LC-MS/MS analysis; details: in vivo
[12] = in vivo; details: Sprague-Dawley, rat, iv, 1 mg/kg; remark: listed apart in the source
[13] = tested on: Escherichia coli; test: In vivo antibacterial activity against Escherichia coli isolate 210737 infected in Kunming mouse systemic infection model assessed as increase in mouse survival administered subcutaneously 0.5 to 4 hrs post infection measured after 48 hrs by Bliss method; assay type: functional; details: isolate 210737, sc
In short: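 Kunming mice, half male and half female, 18–22 g, 5 per group. Lethal systemic infection by intraperitoneal injection of 0.5 mL clinical E. coli 210737 inoculum at 5×10^4 CFU/mL. Given subcutaneously twice, at 0.5 and 4.0 h post-infection, at doses of 0.625 to 20 mg/kg.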

[14] = tested on: Klebsiella pneumoniae; test: In vivo antibacterial activity against multidrug resistant Klebsiella pneumoniae isolate 212232 infected in Kunming mouse systemic infection model assessed as increase in mouse survival administered subcutaneously 0.5 to 4 hrs post infection measured after 48 hrs by Bliss method; assay type: functional; details: isolate 212232, sc
In short: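 Kunming mice, half male and half female, 18–22 g, 5 per group. Infected intraperitoneally with 0.5 mL of MDR clinical K. pneumoniae 212232 at 3×10^6 CFU/mL. Subcutaneous doses of 3.125, 6.25, 12.5, 25, 50 and 100 mg/kg were given at 0.5 and 4.0 h post-infection.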

[15] = tested on: Klebsiella pneumoniae; test: In vivo antibacterial activity against multidrug resistant Klebsiella pneumoniae isolate 212232 infected in Kunming mouse systemic infection model assessed as increase in mouse survival at 100 mg/kg, sc administered 0.5 to 4 hrs post infection measured after 48 hrs by Bliss method; assay type: functional; details: isolate 212232, sc
In short: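 Lethal intraperitoneal infection of Kunming mice (mixed sex, 18–22 g, 5 per group) with 0.5 mL MDR K. pneumoniae 212232 at 3×10^6 CFU/mL. The 100 mg/kg dose was given subcutaneously at 0.5 and 4.0 h post-infection. Read-out is the percentage of mice surviving at 48 h after treatment.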

[16] = Klebsiella pneumoniae, 18 h, read-out: MIC

For `CC(C)C(O/N=C(\C(=O)N[C@@H]1C(=O)N(OS(=O)(=O)O)C1(C)C)c1csc(N)n1)c1cc(=O)c(O)cn1O` (stereo not given in full), the AUC(0-t) at 3 h [1] was 1.73 µg·h/mL, the MIC [2] was 0.25 to 1 mg/L (≈ 0.446 to 1.78 µM) and the MIC [3] was < 0.03 mg/L. The metabolised at 4 h, 10 µM [4] was 29%, the MIC [5] was 0.125 to 1 mg/L (≈ 0.223 to 1.78 µM) and the Vd [6] was 0.3 L/kg. The Fu [7] was 35% and the MIC [8] was < 0.03 mg/L.
Work on `CC(C)[C@H](O/N=C(\C(=O)N[C@@H]1C(=O)N(OS(=O)(=O)O)C1(C)C)c1nc(N)sc1Cl)c1cc(=O)c(O)cn1O` yielded an MIC [2] of 0.06 to 1 mg/L (≈ 0.101 to 1.68 µM), a metabolised at 4 h, 10 µM [4] of 33% and an MIC [5] of 0.5 to 1 mg/L (≈ 0.84 to 1.68 µM). It also gave an MIC [9, 16] of 0.25 to 0.5 mg/L (≈ 0.42 to 0.84 µM), a Fu [7] of 23% and an MIC [10] of 0.06 to 1 mg/L (≈ 0.101 to 1.68 µM).
`CC(O/N=C(\C(=O)N[C@@H]1C(=O)N(OS(=O)(=O)O)C1(C)C)c1csc(N)n1)c1cc(=O)c(O)cn1O` (stereo not given in full) showed an MIC [2] of 0.25 to 8 mg/L (≈ 0.469 to 15 µM), a metabolised at 4 h, 10 µM [4] of 24% and an MIC [5] of 0.5 to 64 mg/L (≈ 0.939 to 120 µM). For the same molecule, the MIC [9] was 0.03 to 64 mg/L, the Fu [7] was 41% and the MIC [10] was 0.06 to 0.25 mg/L (≈ 0.113 to 0.469 µM).
For `CC(C)[C@H](O/N=C(\C(=O)N[C@@H]1C(=O)N(OS(=O)(=O)O)C1(C)C)c1csc(N)n1)c1cc(=O)c(O)cn1O`, the AUC(0-t) at 3 h [1] was 0.675 µg·h/mL, the MIC [2] was 0.125 to 1 mg/L (≈ 0.223 to 1.78 µM) and the metabolised at 4 h, 10 µM [4] was 23%. The MIC [5] was 1 to 2 mg/L (≈ 1.78 to 3.57 µM), the MIC [9, 16] was 0.125 to 1 mg/L (≈ 0.223 to 1.78 µM) and the Vd [6] was 0.36 L/kg. For the same molecule, the clearance at 3 h [11] was 1.71 L/h/kg, the Fu [7] was 27% and the MIC [10] was 0.06 to 0.25 mg/L (≈ 0.107 to 0.446 µM). The half-life [12] was 15.6 min.
Work on `CC1(C)[C@H](NC(=O)/C(=N\OC(CO)c2cc(=O)c(O)cn2O)c2csc(N)n2)C(=O)N1OS(=O)(=O)O` (stereo not given in full) yielded an MIC [2] of 0.25 to 16 mg/L (≈ 0.456 to 29.2 µM), a metabolised at 4 h, 10 µM [4] of 50% and an MIC [5] of 0.5 to 2 mg/L (≈ 0.912 to 3.65 µM). For the same molecule, the MIC [9, 16] was 0.25 to 64 mg/L (≈ 0.456 to 117 µM), the Fu [7] was 59% and the MIC [10] was 0.06 to 4 mg/L (≈ 0.109 to 7.29 µM).
`CC(C)C(O/N=C(\C(=O)N[C@@H]1C(=O)N(OS(=O)(=O)O)C1(C)C)c1nsc(N)n1)c1cc(=O)c(O)cn1O` (stereo not given in full) gave an MIC [2] of 0.5 to 32 mg/L (≈ 0.89 to 57 µM), a metabolised at 4 h, 10 µM [4] of 11% and an MIC [5] of 0.5 to 4 mg/L (≈ 0.89 to 7.12 µM). The MIC [9, 16] was 0.06 to 1 mg/L (≈ 0.107 to 1.78 µM), the Fu [7] was 28% and the MIC [10] was 0.06 to 2 mg/L (≈ 0.107 to 3.56 µM).
Molecule `COC(=O)C(O/N=C(\C(=O)N[C@@H]1C(=O)N(OS(=O)(=O)O)C1(C)C)c1csc(N)n1)c1cc(=O)c(O)cn1O` (stereo not given in full) has an MIC [2] of 1 to 4 mg/L (≈ 1.73 to 6.94 µM), a metabolised at 4 h, 10 µM [4] of 66% and an MIC [5] of 0.5 to 1 mg/L (≈ 0.867 to 1.73 µM). For the same molecule, the MIC [9, 16] was 0.25 to 2 mg/L (≈ 0.434 to 3.47 µM), the Fu [7] was 61% and the MIC [10] was 0.25 to 1 mg/L (≈ 0.434 to 1.73 µM).
`CSCC(O/N=C(\C(=O)N[C@@H]1C(=O)N(OS(=O)(=O)O)C1(C)C)c1csc(N)n1)c1cc(=O)c(O)cn1O` (stereo not given in full) showed an AUC(0-t) at 3 h [1] of 0.661 µg·h/mL, an MIC [2] of 0.125 to 1 mg/L (≈ 0.216 to 1.73 µM) and a metabolised at 4 h, 10 µM [4] of 28%. The MIC [5] was 0.125 to 1 mg/L (≈ 0.216 to 1.73 µM), the Vd [6] was 0.37 L/kg and the clearance at 3 h [11] was 1.57 L/h/kg. The Fu [7] was 32% and the half-life [12] was 15 min.
In the case of `C[C@@H](O)[C@H]1C(=O)N2C(C(=O)O)=C(S[C@@H]3CN[C@H](C(=O)N(C)C)C3)[C@H](C)[C@H]12` [MEROPENEM], the ED50 [13] is reported as 2.04 mg/kg, the MIC [2] is reported as 32 to 64 mg/L (≈ 83.4 to 167 µM) and the MIC [3] is reported as 0.125 mg/L (≈ 0.326 µM). For the same molecule, the ED50 [14] was > 100 mg/kg, the MIC [5] was 64 mg/L (≈ 167 µM) and the survival at 100 mg/kg [15] was 0%. The MIC [9, 16] was 32 to 64 mg/L (≈ 83.4 to 167 µM), the MIC [8] was > 64 mg/L and the MIC [10] was 0.125 to 8 mg/L (≈ 0.326 to 20.9 µM).

— ChEMBL document CHEMBL4007487, “Discovery of Novel Pyridone-Conjugated Monosulfactams as Potent and Broad-Spectrum Antibiotics for Multidrug-Resistant Gram-Negative Infections” (J Med Chem, 2017)
